According to ChEMBL document CHEMBL3414486, “Synthesis of heterocycle-modified betulinic acid derivatives as antitumor agents” (Eur J Med Chem, 2015):

Columns and labels:
[1] = system: MCF7; experiment: Cytotoxicity against human MCF7 cells assessed as growth inhibition after 96 hrs by SRB assay; assay type: functional, cell-based; settings: MCF7, 96 h
In short: (§1)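 SRB viability assay. Cells are seeded for 24 h, then exposed for 96 h to a concentration series from 20 mM DMSO stocks, with a DMSO control. Cells are fixed in 50% TCA (2 h, 4 °C), stained with 0.4% SRB for 10 min and washed with 1% acetic acid. Bound dye is dissolved in 10 mM Tris base and read at 515 nm. IC50 is averaged from at least 3 independent experiments. SI is IC50 in HAF divided by IC50 in the cancer line.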

[2] = Cytotoxicity against human HCT116 cells assessed as growth inhibition after 96 hrs by SRB assay; assay type: functional, cell-based; settings: HCT-116, 96 h; in short: as §1
[3] = system: T47D; experiment: Cytotoxicity against human T47D cells assessed as growth inhibition after 96 hrs by SRB assay; assay type: functional, cell-based; in short: as §1
[4] = system: MDA-MB-231; experiment: Cytotoxicity against human MDA-MB-231 cells assessed as growth inhibition after 96 hrs by SRB assay; assay type: functional, cell-based; settings: MDA-MB-231, 96 h; in short: as §1
[5] = system: 4T1; experiment: Cytotoxicity against mouse 4T1 cells assessed as growth inhibition after 96 hrs by SRB assay; assay type: functional, cell-based; settings: 4T1, 96 h; in short: as §1
[6] = Cytotoxicity against human PC3 cells assessed as growth inhibition after 96 hrs by SRB assay; assay type: functional, cell-based; settings: PC-3, 96 h; in short: as §1
[7] = system: DU-145; experiment: Cytotoxicity against human DU145 cells assessed as growth inhibition after 96 hrs by SRB assay; assay type: functional, cell-based; settings: DU-145, 96 h; in short: as §1
[8] = system: HT-29; experiment: Cytotoxicity against human HT-29 cells assessed as growth inhibition after 96 hrs by SRB assay; assay type: functional, cell-based; settings: HT-29, 96 h; in short: as §1
[9] = system: HT-29; experiment: Selectivity index, ratio of IC50 for HAF to IC50 for human HT-29 cells; in short: as §1
[10] = system: 4T1; experiment: Selectivity index, ratio of IC50 for HAF to IC50 for mouse 4T1 cells; in short: as §1
[11] = Cytotoxicity against human MCF7/ADR cells assessed as growth inhibition after 96 hrs by SRB assay; assay type: functional, cell-based; settings: NCI/ADR-RES; in short: as §1
[12] = system: DU-145; experiment: Selectivity index, ratio of IC50 for HAF to IC50 for human DU145 cells; in short: as §1
[13] = system: NCI/ADR-RES; experiment: Selectivity index, ratio of IC50 for HAF to IC50 for human MCF7/ADR cells; in short: as §1
[14] = system: MCF7; experiment: Selectivity index, ratio of IC50 for HAF to IC50 for human MCF7 cells; in short: as §1
[15] = Cytotoxicity against HAF assessed as growth inhibition after 96 hrs by SRB assay; settings: Homo sapiens; in short: as §1
[16] = Selectivity index, ratio of IC50 for HAF to IC50 for human MDA-MB-231 cells; in short: as §1
[17] = system: HCT-116; experiment: Selectivity index, ratio of IC50 for HAF to IC50 for human HCT116 cells; in short: as §1
[18] = system: PC-3; experiment: Selectivity index, ratio of IC50 for HAF to IC50 for human PC3 cells; in short: as §1
[19] = system: T47D; experiment: Selectivity index, ratio of IC50 for HAF to IC50 for human T47D cells; in short: as §1

SMILES | IC50 [1] [µM] | IC50 [2] [µM] | IC50 [3] [µM] | IC50 [4] [µM] | IC50 [5] [µM] | IC50 [6] [µM] | IC50 [7] [µM] | IC50 [8] [µM] | Ratio IC50 [9] | Ratio IC50 [10] | IC50 [11] [µM] | Ratio IC50 [12] | Ratio IC50 [13] | Ratio IC50 [14] | IC50 [15] [µM] | Ratio IC50 [16] | Ratio IC50 [17] | Ratio IC50 [18] | Ratio IC50 [19]
C=C(C)[C@@H]1CC[C@]2(C(=O)O)CC[C@]3(C)[C@H](CC[C@@H]4[C@@]5(C)CC[C@H](NC(=O)c6cccnc6Cl)C(C)(C)[C@@H]5CC[C@]43C)[C@@H]12 | > 25 | > 25 | 17.7 | > 25 | 16.1 | > 25 | > 25 | > 25 |  |  |  |  |  |  |  |  |  |  | 
C=C(C)[C@@H]1CC[C@]2(C(=O)O)CC[C@]3(C)[C@H](CC[C@@H]4[C@@]5(C)CC[C@H](NC(=O)C6CCCN6)C(C)(C)[C@@H]5CC[C@]43C)[C@@H]12 (some centres not stated) | 15.2 | 17.5 | 11 | 12.8 | 8.03 | 20.3 | 11 | 18.8 |  |  |  |  |  |  |  |  |  |  | 
C=C(C)[C@@H]1CC[C@]2(C(=O)O)CC[C@]3(C)[C@H](CC[C@@H]4[C@@]5(C)CC[C@H](NC(=O)c6cccnc6)C(C)(C)[C@@H]5CC[C@]43C)[C@@H]12 | > 25 | > 25 | > 25 | > 25 | > 25 | > 25 | > 25 | > 25 |  |  |  |  |  |  |  |  |  |  | 
C=C(C)[C@@H]1CC[C@]2(C(=O)O)CC[C@]3(C)[C@H](CC[C@@H]4[C@@]5(C)CC[C@H](NC(=O)C6CCCNC6)C(C)(C)[C@@H]5CC[C@]43C)[C@@H]12 (some centres not stated) | 0.94 | 1.28 | 2.24 | 1.94 | 2.18 | 1.3 | 3.16 | 1.19 | 2.7 | 1.5 | 0.39 | 1 | 8.2 | 3.4 | 3.18 | 1.6 | 2.5 | 2.4 | 1.4
C=C(C)[C@@H]1CC[C@]2(C(=O)O)CC[C@]3(C)[C@H](CC[C@@H]4[C@@]5(C)CC[C@H](NC(=O)c6ccncc6)C(C)(C)[C@@H]5CC[C@]43C)[C@@H]12 | > 25 | > 25 | > 25 | > 25 | > 25 | > 25 | > 25 | > 25 |  |  |  |  |  |  |  |  |  |  | 
C=C(C)[C@@H]1CC[C@]2(C(=O)O)CC[C@]3(C)[C@H](CC[C@@H]4[C@@]5(C)CC[C@H](NC(=O)c6cnccn6)C(C)(C)[C@@H]5CC[C@]43C)[C@@H]12 | > 25 | > 25 | > 25 | > 25 | > 25 | > 25 | > 25 | > 25 |  |  |  |  |  |  |  |  |  |  | 
C=C(C)[C@@H]1CC[C@]2(C(=O)O)CC[C@]3(C)[C@H](CC[C@@H]4[C@@]5(C)CC[C@H](NC(=O)CC6CCNCC6)C(C)(C)[C@@H]5CC[C@]43C)[C@@H]12 | 3.43 | 2.67 | 2.37 | 3.17 | 5.15 | 2.55 | 3.72 | 2.46 | 3.7 | 1.8 | 3 | 2.5 | 3.1 | 2.7 | 9.21 | 2.9 | 3.4 | 3.6 | 3.9
COc1cccc2c1C(=O)c1c(O)c3c(c(O)c1C2=O)C[C@@](O)(C(=O)CO)C[C@@H]3O[C@H]1C[C@H](N)[C@H](O)[C@H](C)O1 [DOXORUBICIN] |  |  |  |  |  |  |  |  |  |  | 9.26 |  |  |  | 0.016 |  |  |  | 
C=C(C)[C@@H]1CC[C@]2(C(=O)O)CC[C@]3(C)[C@H](CC[C@@H]4[C@@]5(C)CC[C@H](OC(=O)C6CCNCC6)C(C)(C)[C@@H]5CC[C@]43C)[C@@H]12 | 2.41 | 1.4 | 3.05 | 1.6 | 3.74 | 2.18 | 2.69 | 1.32 | 4.3 | 1.5 | 0.59 | 2.1 | 9.7 | 2.4 | 5.7 | 3.6 | 4.1 | 2.6 | 1.9
C=C(C)[C@@H]1CC[C@]2(C(=O)O)CC[C@]3(C)[C@H](CC[C@@H]4[C@@]5(C)CC[C@H](OC(=O)C6CCCNC6)C(C)(C)[C@@H]5CC[C@]43C)[C@@H]12 (some centres not stated) | 4.42 | 4.6 | 9.73 | 4.97 | 7.65 | 8.09 | 11.3 | 4.89 | 1.1 | 0.7 | 1.6 | 0.5 | 3.4 | 1.2 | 5.42 | 1.1 | 1.2 | 0.7 | 0.6
C=C(C)[C@@H]1CC[C@]2(C(=O)O)CC[C@]3(C)[C@H](CC[C@@H]4[C@@]5(C)CC[C@H](NC(=O)CCCC6CCNCC6)C(C)(C)[C@@H]5CC[C@]43C)[C@@H]12 | 6.49 | 5.61 | 5.26 | 3.44 | 6.01 | 5.23 | 7.7 | 4.38 | 2.1 | 1.5 | 0.93 | 1.2 | 9.8 | 1.4 | 9.15 | 2.7 | 1.6 | 1.7 | 1.7
C=C(C)[C@@H]1CC[C@]2(C(=O)O)CC[C@]3(C)[C@H](CC[C@@H]4[C@@]5(C)CC[C@H](NC(=O)C6CCCCN6)C(C)(C)[C@@H]5CC[C@]43C)[C@@H]12 (some centres not stated) | 4.81 | 11.4 | 6.49 | 10.6 | 7.87 | > 25 | 7.31 | 20.1 |  |  |  |  |  |  |  |  |  |  | 
C=C(C)[C@@H]1CC[C@]2(C(=O)O)CC[C@]3(C)[C@H](CC[C@@H]4[C@@]5(C)CC[C@H](NC(=O)CCC6CCNCC6)C(C)(C)[C@@H]5CC[C@]43C)[C@@H]12 | 2.9 | 6.86 | 2.59 | 3.27 | 2.99 | 3.42 | 4.39 | 2.39 | 2.9 | 2.3 | 4.42 | 1.6 | 1.6 | 2.4 | 6.89 | 2.1 | 1 | 2 | 2.7
C=C(C)[C@@H]1CC[C@]2(C(=O)O)CC[C@]3(C)[C@H](CC[C@@H]4[C@@]5(C)CC[C@H](NC(=O)c6cnc(C)cn6)C(C)(C)[C@@H]5CC[C@]43C)[C@@H]12 | > 25 | > 25 | > 25 | > 25 | > 25 | > 25 | > 25 | > 25 |  |  |  |  |  |  |  |  |  |  | 
